Rows were chosen to be rich in hits. Some 1.1% of all compounds tested hit in one or more screens of this group.
NR2E3 ag-1: NR2E3 (human) agonism. Q9Y5X4. GST-NR2E3/biotin-RetCOR TR-FRET, 1536-well. inhibition of corepressor binding, % at 4.78 µM. hit rate 0.12% among 320,000. AID 2300;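 active = percent inhibition above the cutoff of mean plus 3 SD of all tested compounds, set per screening campaign, cut at about 20% in these data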;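 note: 0% = DMSO wells and 100% = biotin wells as full block of FRET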
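System: GST-NR2E3 and biotin-RetCOR proteins; probe or stimulus: 7 nM biotin-RetCOR; doses: compound at 4.8 µM, single dose; schedule: Compound–protein incubation for 5 h at 4 °C; detection: time-resolved FRET; read-out: percent inhibition; controls: biotin wells as high control, 0.6% DMSO wells as low control; format: 1536-well plates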
Vif imaging: blocks HIV Vif function; hit rate 0.35% among 340,000; HEK293T cells, Vif self-association by quenched fluorescence, imaging, 24 h; inhibition, % at 7.49 µM; in the data active = inhibition above about 50%, passing the limit was not always enough
MT1-MMP act inh: inhibitors of human MT1-MMP activation. P50281. HT1080 RFP-PRO-GFP cells, GFP/RFP ratio fluorescence, overnight; percent of plate control window, DMSO zero. GFP/RFP ratio change, % at 20 µM. hit rate 0.061% among 360,000. AID 651647;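 active = GFP/RFP ratio change of at least 30% with cell ATP level not reduced by more than half and red fluorescence within 50% of control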
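Material: RFP-PRO-GFP reporter HT1080 cells. Dosing: single-point 20 µM compound, 1% DMSO. Controls: DMSO and RFP-L50D-GFP cell wells. Timing: cells overnight before dosing, compound overnight, 37 °C, 5% CO2. Measure: GFP/RFP fluorescence ratio.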
NR2E3 ag-2: agonists of human NR2E3 nuclear receptor; Q9Y5X4; CHO-S Gal4-NCOR/VP16-NR2E3 two-hybrid, luciferase; inhibition of corepressor binding, % at 3.98 µM; hit rate 0.35% among 360,000;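 active = inhibition above the mean of all tested compounds plus 3 SD, cut at about 70% in these data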;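 note: 0% = DMSO with NR2E3 transfected cells and 100% = cells lacking NR2E3 construct; higher means lower luciferase signal from less NR2E3 corepressor binding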
HCV core dimer: blocks dimerization of HCV core protein | hit rate 0.33% among 300,000 | inhibition, % at 5 µM | TR-FRET GST/Flag-core106 dimerization, 1536-well;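 active = inhibition above the mean of all tested compounds plus 3 SD, set per screening campaign, cut at about 45% in these data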
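System: GST/Flag-tagged HCV core106 proteins. Incubation: compound-protein-antibody incubation 4 h at 22.5 °C. Technique: HTRF with 340 nm excitation, 617/671 nm emission. Medium: KF-containing HEPES buffer, pH 7.45, DTT, CHAPS, BSA. Read-out: inhibition (%) from 671 over 617 nm ratio. Also added: Eu(K)-anti-GST 90 ng/mL plus XL665-anti-Flag 1 µg/mL.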
DAGLB inh: diacylglycerol lipase beta (human) inhibition; Q8NCG7; HEK293T DAGLB membrane lysate, EnzChek fluorogenic substrate; inhibition, % at 5.17 µM; hit rate 0.059% among 340,000; in the data active = inhibition above about 34%;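 note: 0% = enzyme with vehicle and 100% = wells lacking enzyme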
Target sequence (Q8NCG7 whole entry, looked up): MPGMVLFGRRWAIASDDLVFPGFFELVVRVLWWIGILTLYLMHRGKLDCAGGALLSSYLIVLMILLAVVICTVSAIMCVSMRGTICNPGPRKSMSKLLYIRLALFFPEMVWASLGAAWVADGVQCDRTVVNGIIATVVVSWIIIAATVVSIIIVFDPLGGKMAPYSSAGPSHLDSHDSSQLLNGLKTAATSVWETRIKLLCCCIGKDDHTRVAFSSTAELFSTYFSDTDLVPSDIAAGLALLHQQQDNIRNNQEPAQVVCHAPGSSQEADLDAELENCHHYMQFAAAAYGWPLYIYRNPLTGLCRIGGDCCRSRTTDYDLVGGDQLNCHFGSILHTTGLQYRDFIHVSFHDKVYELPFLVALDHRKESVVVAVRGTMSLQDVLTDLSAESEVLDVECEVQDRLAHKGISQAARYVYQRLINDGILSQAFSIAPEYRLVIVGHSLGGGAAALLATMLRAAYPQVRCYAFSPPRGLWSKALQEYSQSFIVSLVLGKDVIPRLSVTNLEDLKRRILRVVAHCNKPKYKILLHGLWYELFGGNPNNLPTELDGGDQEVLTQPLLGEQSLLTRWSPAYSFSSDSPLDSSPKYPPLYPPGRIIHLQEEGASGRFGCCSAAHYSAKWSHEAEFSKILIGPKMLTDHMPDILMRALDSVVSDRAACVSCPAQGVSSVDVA
NR2E3 ag confirm: NR2E3 agonism confirmed in two-hybrid assay; inhibition, % at 3.98 µM; hit rate 51% among 2,300; CHO-S mammalian two-hybrid NR2E3-NCOR, luciferase luminescence; shares compounds with NR2E3 ag-2;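 active = average inhibition above a cutoff equal to the mean inhibition of all tested compounds plus one SD, cut at about 70% in these data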;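 note: 0% = DMSO in NR2E3 cells and 100% = DMSO in cells lacking NR2E3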
GAL4-VP16 luc: reduces GAL4-VP16 reporter signal in NR2E3 counterscreen | hit rate 29% among 2,300 | inhibition, % at 3.98 µM | CHO-S GAL4-VP16 luciferase reporter, luminescence | shares compounds with NR2E3 ag-2;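 active = mean inhibition above a cutoff equal to the average over all tested compounds plus one standard deviation, cut at about 70% in these data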;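 note: luciferase from a UAS reporter driven by GAL4-VP16 transactivation; 0% = DMSO with VP16-transfected cells and 100% = DMSO with cells lacking VP16; higher means less reporter light so more repression of VP16 activity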
Numbers without * were called inactive.

O=C(O)c1cccc(Cn2c(Cl)c(/C=N/Nc3ccccc3)sc2=O)c1 was read as NR2E3 ag-1 -5, Vif imaging -1, MT1-MMP act inh -32, NR2E3 ag-2 70, HCV core dimer -9, DAGLB inh 11, NR2E3 ag confirm 68 and GAL4-VP16 luc 15.
Screening CCN(C(=O)COC(=O)c1cncc(Br)c1)C1CCS(=O)(=O)C1 (stereo unspecified) returned NR2E3 ag-1 2, Vif imaging 3, MT1-MMP act inh -4, NR2E3 ag-2 -11, HCV core dimer 0 and DAGLB inh -3.
`Cc1cc(=O)[nH]c(SCC(=O)Nc2ccc(C(=O)O)cc2)n1` gave NR2E3 ag-1 3, Vif imaging 9, MT1-MMP act inh 0, NR2E3 ag-2 15, HCV core dimer 2 and DAGLB inh 0.
O=C(NNc1c([N+](=O)[O-])cc(C(F)(F)F)cc1[N+](=O)[O-])c1ccco1 was read as NR2E3 ag-1 -4, Vif imaging -7, MT1-MMP act inh -1, NR2E3 ag-2 61, HCV core dimer -49, DAGLB inh 30, NR2E3 ag confirm 69 and GAL4-VP16 luc 57.
Cn1c(=O)c2[nH]c(CCCCCCCCc3nc4ccccc4[nH]3)nc2n(C)c1=O was read as Vif imaging -14, MT1-MMP act inh 11, NR2E3 ag-2 68, DAGLB inh 0, NR2E3 ag confirm 79* and GAL4-VP16 luc 61.
Cc1cc2nc(C)n(CCCNC(=O)Nc3cccc4ccccc34)c2cc1C was read as NR2E3 ag-1 0, Vif imaging -15, MT1-MMP act inh 6, NR2E3 ag-2 62, HCV core dimer 0, DAGLB inh -3, NR2E3 ag confirm 76* and GAL4-VP16 luc 67.
CCN1/C(=C/c2cc[n+](CCCS(=O)(=O)[O-])c3ccccc23)Sc2ccccc21 was read as NR2E3 ag-1 -4, Vif imaging -3, MT1-MMP act inh -98, NR2E3 ag-2 -29, HCV core dimer -19 and DAGLB inh -2.
`CCC(C)Sc1nc2ccccc2n1CC(=O)O` (stereo unspecified) gave NR2E3 ag-1 3, Vif imaging 2, MT1-MMP act inh -3, NR2E3 ag-2 12, HCV core dimer -1 and DAGLB inh -2.
Screening N#C/C(=N\Nc1ccc(F)cc1)C(=O)C1CC1 returned NR2E3 ag-1 2, Vif imaging -8, MT1-MMP act inh 0, NR2E3 ag-2 -15 and HCV core dimer 1.
Screening CC[C@]12c3[nH]c4ccc(Cl)cc4c3CCN1C(=O)[C@@H](CC(=O)NCc1ccc(OC)c(OC)c1)C[C@@H]2C(=O)N1CCN(C(=O)c2ccco2)CC1 returned Vif imaging -8, MT1-MMP act inh -1, NR2E3 ag-2 -12 and DAGLB inh 1.
`Cc1ccc2nc(Br)c3c(c2c1)OC(CBr)C3` (stereo unspecified) gave NR2E3 ag-1 3, Vif imaging -9, MT1-MMP act inh 0, NR2E3 ag-2 -28, HCV core dimer 9 and DAGLB inh -4.
`Cc1ccc(S(=O)(=O)NNC(=O)C2Cc3c(ccc4ccccc34)O2)cc1` (stereo unspecified) gave NR2E3 ag-1 2, Vif imaging -5, MT1-MMP act inh 1, NR2E3 ag-2 60, HCV core dimer -2, DAGLB inh -1, NR2E3 ag confirm 8 and GAL4-VP16 luc 52.
Screening CN(C(=O)CSc1cc(C(=O)c2nccn2C)c2ccccc2n1)c1ccccc1 returned NR2E3 ag-1 -1, Vif imaging -9, MT1-MMP act inh 0, NR2E3 ag-2 81*, HCV core dimer 4, DAGLB inh -3, NR2E3 ag confirm 78* and GAL4-VP16 luc 61.
`O=C(CCl)N1CCN2C(=O)c3ccccc3C12c1ccc(Cl)cc1` (stereo unspecified) gave NR2E3 ag-1 -5, Vif imaging 7, MT1-MMP act inh -3, NR2E3 ag-2 -21, HCV core dimer 7 and DAGLB inh 3.
S=c1[nH]cnc2scc(-c3ccc(Cl)cc3)c12 was read as NR2E3 ag-1 0, Vif imaging -3, MT1-MMP act inh 6, NR2E3 ag-2 58, HCV core dimer -1, NR2E3 ag confirm 29 and GAL4-VP16 luc 4.
Cc1nc(NC(=O)c2c(-c3ccccc3Cl)noc2C)sc1C was read as NR2E3 ag-1 -2, Vif imaging -11, MT1-MMP act inh 0, NR2E3 ag-2 79*, HCV core dimer -1, DAGLB inh -3, NR2E3 ag confirm 80* and GAL4-VP16 luc 18.
`CCCn1c(N2CCC(Cc3ccccc3)CC2)nc2c1c(=O)[nH]c(=O)n2C` gave NR2E3 ag-1 3, Vif imaging -7, MT1-MMP act inh -6, NR2E3 ag-2 49, HCV core dimer 27, DAGLB inh 0, NR2E3 ag confirm 29 and GAL4-VP16 luc 39.
Screening COC(=O)C[C@H]1C=C[C@H](NC(=O)c2cccc(F)c2)[C@@H](CO)O1 returned MT1-MMP act inh -1.
For C=CCOC(=O)C1=C(C)NC(SCC(=O)Nc2nccs2)=C(C#N)C1c1ccc(Cl)cc1 (stereo unspecified) the results were NR2E3 ag-1 1, Vif imaging 12, MT1-MMP act inh -4, NR2E3 ag-2 -16, HCV core dimer 33 and DAGLB inh 2.
`O=C(Nc1ccc(Cc2ccncc2)cc1)c1ccc(S(=O)(=O)N2CCOCC2)cc1` gave NR2E3 ag-1 -1, Vif imaging -16, MT1-MMP act inh -4, NR2E3 ag-2 53, HCV core dimer 2, DAGLB inh 1, NR2E3 ag confirm 58 and GAL4-VP16 luc 57.
Screening O=C(Nc1nc(-c2ccccc2)cs1)c1ccccc1NS(=O)(=O)c1ccc(F)cc1 returned NR2E3 ag-1 4, Vif imaging -15, MT1-MMP act inh -36, NR2E3 ag-2 95*, HCV core dimer 18, DAGLB inh 12, NR2E3 ag confirm 99* and GAL4-VP16 luc 85*.
For Cc1onc(-c2ccccc2)c1C(=O)Nc1ncc([N+](=O)[O-])s1 the results were NR2E3 ag-1 -1, Vif imaging 3, MT1-MMP act inh 9, NR2E3 ag-2 101*, HCV core dimer 4, DAGLB inh 7, NR2E3 ag confirm 99* and GAL4-VP16 luc 81*.

Source: PubChem BioAssay (several laboratories)
